Source: PubChem
In the library only some 1.5% were active in any assay of this set; here they are far more common.
Platelet DG rel – modulates dense granule release in human platelets; inhibition, %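 (compounds screened at 7.5 µM in platelet-rich plasma)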; human platelet-rich plasma, SFLLRN dense granule ATP release, luminescence; actives 0.22% (n = 300,000);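 active = mean replicate score, as percent of positive control, at or above 50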
SENP1 inh – inhibitors of human SENP1 SUMO protease catalytic domain | actives 0.21% (n = 360,000) | recombinant SENP1 catalytic domain, CyPet-SUMO1-YPet FRET cleavage | inhibition, % at 10 µM | Q9P0U3;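 active = inhibition at least 30% at 10 µM, raw YFP signal under a set limit, fluorescence ratio 0.5 to 1.5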
Target sequence (Q9P0U3 419-644 limits assumed): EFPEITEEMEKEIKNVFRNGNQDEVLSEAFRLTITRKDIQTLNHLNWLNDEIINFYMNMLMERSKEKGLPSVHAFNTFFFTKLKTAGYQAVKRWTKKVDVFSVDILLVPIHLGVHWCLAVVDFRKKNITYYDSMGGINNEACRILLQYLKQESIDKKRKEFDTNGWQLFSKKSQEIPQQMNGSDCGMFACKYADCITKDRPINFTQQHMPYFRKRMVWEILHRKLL
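Material – human SENP1 catalytic domain · Input – SENP1 enzyme, 20 pM final · Compound dosing – single concentration of 10 µM compound, 0.5% DMSO final · Timing – enzyme reaction for 50 min at room temperature, dark · Measured by – FRET fluorescence in CFP and YFP emission channels · Control set – no-enzyme wells low, DMSO-plus-enzyme wells high control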
Myeloid diff MLP – myeloid differentiation induction; ER-HoxA9 myeloid progenitors, lysozyme-GFP differentiation, flow cytometry; calls only at 10 µM; actives 1% (n = 360,000); AID 624256;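 active = normalized GFP-positive differentiation at or above the plate's own cutoff, the solvent-only control mean plus 3 SD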;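 also: cells exposed to compound for four days before flow analysis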
VLA-4 inh – inhibition in a human VLA-4 binding assay; P13612; VLA-4 expressing cells, ligand binding flow cytometry; inhibition, % (about 7 µM as worked out from the volumes in the protocol); actives 0.2% (n = 330,000); in the data active = inhibition above about 50%
Myeloid diff CP1 – promotes myeloid progenitor differentiation | calls only | shares compounds with Myeloid diff MLP | ER-HoxA9 myeloid progenitors, GFP/Mac1 double-positive flow | AID 651706 | actives 2% (n = 2,300);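 active = share of green or green-and-red cells above 9 and 9% in run 1 or 4 and 3% in run 2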
GFP autofluor – counter-screen for myeloid differentiation promoters: compound fluorescence; shares compounds with Myeloid diff MLP; ER-HoxA9 myeloid progenitors, no estrogen, GFP autofluorescence flow cytometry; vehicle wells 0%, positive control 100%; fluorescence response, % (concentration not given with the values); actives 7.4% (n = 2,300); AID 651707;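 active = over 5% cells positive for green fluorescent reporter, or over 2% positive for both it and APC stain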
Hits are given with their value; 0 = inactive; ? = inconclusive; - = not tested or not shown; + = active, no number.

SMILES | Platelet DG rel | SENP1 inh | Myeloid diff MLP | VLA-4 inh | Myeloid diff CP1 | GFP autofluor
Cc1ccc2[nH]c3c(Cl)ncnc3c2c1 | 0 | 0 | 0 | 0 | - | -
O=C(COC(=O)/C=C/c1ccco1)NCc1ccc2c(c1)OCO2 | 0 | 0 | 0 | 0 | - | -
COc1ccc2[nH]c3c(c2c1)CCNC3c1ccc([N+](=O)[O-])o1 (stereo not given) | 0 | 0 | + | 0 | 0 | 98.6
CCc1cccc(NC(=O)c2cccc3c2C(=O)N(CC2CCCO2)C3)c1 (stereo not given) | 0 | 0 | 0 | 0 | - | -
O=C(O)[C@@H]1Cc2ccccc2N1 | 0 | 0 | + | 0 | 0 | 5.4
c1ccc(CNc2nc(NCc3ccccc3)c3sccc3n2)cc1 | - | 0 | 0 | - | - | -
CCCn1c(CCNC(=O)c2ccco2)nc2ccccc21 | 0 | 0 | 0 | 0 | - | -
CCOC(=O)/C(C#N)=C\c1ccc(OC)c(OC)c1 | 0 | 0 | 0 | 0 | - | -
CCOc1cc(S(=O)(=O)Nc2ccc(Cl)cn2)ccc1F | 0 | 0 | + | 0 | 0 | 0
Cc1cccc(Nc2nc(NCC3CCCO3)nc(N)c2[N+](=O)[O-])c1 (stereo not given) | 0 | 0 | + | 0 | 0 | 0
COc1ccc(C2SCC(=O)N2c2c(C)n(C)n(-c3ccccc3)c2=O)cc1OC (stereo not given) | 0 | 0 | + | 0 | 0 | 0
CCCCc1cc(=O)oc2cc(OCC(=O)NCCN3CCOCC3)ccc12 | 0 | 0 | 0 | 0 | - | -
CC(C)c1nnc(NC(=O)CCC(=O)NC2CCCCCC2)s1 | 0 | 0 | 0 | 0 | - | -
Cc1ccc(S(=O)(=O)N2CCOCC2)cc1NC(=O)COC(=O)/C=C/c1ccc(F)cc1 | - | 0 | 0 | 0 | 0 | 0
CCOc1ccc(NCc2cc3c(C(C)(C)C)nn(-c4ccccc4)c3[nH]c2=O)cc1 | 0 | 0 | 0 | 0 | - | -
CC(C)CC(NC(N)=O)C(=O)Nc1ccc(Oc2ccccc2)cc1 (stereo not given) | 0 | 0 | 0 | 0 | 0 | 0
CCC(C)NS(=O)(=O)c1cc2c3c(c1)CCC(=O)N3CCC2 (stereo not given) | 0 | 0 | 0 | 0 | - | -
CC(=O)c1cn(CC(=O)Nc2ccccc2F)c2ccccc12 | 0 | 0 | 0 | 0 | - | -
O=C(CCc1ccccc1)NCc1ccc2c(c1)OCO2 | 0 | 0 | 0 | 0 | - | -
CCn1c(NCc2ccc(N(C)C)cc2)nc2ccccc21 | 0 | 0 | 0 | 0 | - | -
Clc1cccc(Nc2nc(N3CCOCC3)nc(N3CCOCC3)n2)c1 | 0 | 0 | 0 | 0 | 0 | 0
CC(=O)N1N=C(c2ccc(Cl)cc2)OC1c1ccc(C(C)C)cc1 (stereo not given) | 0 | 0 | 0 | 0 | 0 | 0
CCCCCCSc1ccc(-c2nc3cnccn3c2NC2CCCCC2)cc1 | - | 0 | 0 | - | 0 | 18.4
O=C(COc1ccc(-n2cnnn2)cc1)Nc1ccc(F)c(F)c1 | - | 0 | 0 | 0 | 0 | 0
Cc1c(Cl)ccc2c(C(=O)Nc3cc(C(C)(C)C)on3)cc(-c3ccccn3)nc12 | 0 | 0 | 0 | 0 | - | -
SMILES | Platelet DG rel | SENP1 inh | Myeloid diff MLP | VLA-4 inh | Myeloid diff CP1 | GFP autofluor
COc1cc2c(=O)n(Cc3ccccc3)c(=O)n(CC(=O)NCCc3ccccc3)c2cc1OC | 0 | 0 | + | 0 | 0 | 0
Cc1cccc(C(=O)Nc2ccc(C(=O)N/N=C/c3ccc(C)o3)cc2)c1 | 0 | 0 | ? | 0 | - | -
O=C(NNC1=Nc2cccc3cccc1c23)c1ccc(Br)cc1 | 0 | 0 | + | 0 | 0 | 12
CCCCOCCCNC(=O)c1cccc(OC)c1 | 0 | 0 | 0 | 0 | - | -
Cn1c(Cc2ccccc2)nnc1SCC(=O)Nc1ccccc1N1CCOCC1 | 0 | 0 | 0 | 0 | 0 | 0
COc1ccc(S(=O)(=O)Nc2c(C)nn(C)c2C)cc1Br | - | 0 | 0 | 0 | - | -
Cc1ncc([N+](=O)[O-])n1CC(=O)Nc1ccc(OC(F)(F)Cl)cc1 | 0 | 0 | 0 | 0 | - | -
COCCNC(=O)C1(C)CCCN(Cc2ccc(Cl)c(Cl)c2)C1 (stereo not given) | - | 0 | 0 | - | - | -
CCSc1nnc(NC(=O)CCC2CCCCC2)s1 | 0 | 0 | 0 | 0 | - | -
O=C1C=C(c2ccc(-c3ccccc3)cc2)C[C@@H](c2ccc(Cl)cc2)C1 | - | 0 | 0 | 0 | 0 | 0
Cc1ccc(/C=C/C(=O)N2CCc3ccccc32)o1 | 0 | 0 | 0 | 0 | 0 | 0
Cc1c(Cl)cccc1NC(=O)c1cc(S(=O)(=O)N2CCOCC2)cn1C | 0 | 0 | 0 | 0 | - | -
O=C(NCc1ccccc1)C(C(=O)c1ccc(F)cc1)n1ccccc1=O (stereo not given) | 0 | 0 | 0 | 0 | 0 | 0
O=C(NC1(C(F)(F)F)NC(=O)N(Cc2ccco2)C1=O)c1cccnc1 (stereo not given) | 0 | 0 | + | 0 | 0 | 0
CCOc1ccc(OCC(=O)Nc2ccc(OC)cc2[N+](=O)[O-])cc1 | 0 | 0 | 0 | 0 | - | -
COC(=O)c1cc2oc3ccccc3c2n1CC(=O)N1CCCc2ccccc21 | 0 | 0 | + | 0 | 0 | 0
COC(=O)c1c(NC(=O)c2ccccc2)sc(C(N)=O)c1C | 0 | 0 | 0 | 0 | - | -
COc1ccc2cc(CCOC3CCCCO3)ncc2c1 (stereo not given) | - | 0 | 0 | 0 | - | -
Cc1cc(C)n2nc(C(=O)OCC(=O)Nc3ccc(C)c(F)c3)nc2n1 | - | 0 | 0 | 0 | 0 | 0
O=C(Nc1cc(Br)ccc1O)c1cc(-c2ccco2)on1 | 0 | 0 | 0 | 0 | 0 | 0
CCOC(=O)C1(CC2CC2)CCN(C(=O)c2cccnc2C)CC1 | 0 | 0 | 0 | 0 | 0 | 0
CCn1c(SCC(=O)c2ccccc2)nc2sc3c(c2c1=O)CCN(C)C3 | 0 | 0 | 0 | 0 | - | -
CC(=O)Nc1ccc(OCC(O)Cn2c3ccccc3c3ccccc32)cc1 (stereo not given) | 0 | 0 | 0 | 0 | 0 | 8.5
Cc1ccc(S(=O)(=O)NCCC(=O)N2CCN(Cc3ccccc3)CC2)cc1 | 0 | 0 | + | 0 | 0 | 0
Cc1cc(C(=O)NC2CCCc3c2cnn3-c2cccc(C)c2C)no1 (stereo not given) | 0 | 0 | + | 0 | 0 | 0
Cc1ccc(S(=O)(=O)N(C)C)cc1NC(=S)NCCc1ccccn1 | 0 | 0 | 0 | 0 | 0 | 0
COc1ccc(CN2CCN(CCCCOc3ccc(Cl)cc3)CC2)c(OC)c1OC | 0 | 0 | 0 | 0 | - | -
Cc1ccc(S(=O)(=O)N2CCC(N3CCN(C)CC3)CC2)cc1Cl | 0 | 0 | 0 | 0 | - | -
O=C(COC(=O)c1ccc(F)c(S(=O)(=O)N2CCOCC2)c1)Nc1ccc(Cl)cn1 | - | 0 | 0 | - | - | -
